The text below walks through data of paper PMC4332549 (ChemMedChem, 2012).

Square brackets hold non-standard residues; d marks the D form. Peptide text beside a SMILES is read from it. * marks the point of attachment. Palmitoyl = CCCCCCCCCCCCCCCC(=O)*; Ahp = NCCCCCCC(=O)O; Ahx = NCCCCCC(=O)O; Sar = CNCC(=O)O

One series can be described thus: Rat serum stability. In kind it is in vitro ADME. Put shortly: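 Male Sprague-Dawley rat trunk-blood serum, kept at −80 °C and used within 3 months. 10 μg peptide in 1 mL pre-warmed 25% serum in 0.1 M Tris-HCl pH 7.5 at 37 °C. Sampled at 0, 30 min, 1, 2, 4 and 8 h, quenched with TCA/isopropanol at −20 °C for 20 min, then centrifuged. Intact peptide measured by reverse-phase HPLC; t1/2 fitted from ≥3 independent time-courses.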

Series [1] concerns the target T1, hGAL1 (human galanin receptor GalR1) (Homo sapiens, UniProt P47211).
T1 sequence (P47211 1-349): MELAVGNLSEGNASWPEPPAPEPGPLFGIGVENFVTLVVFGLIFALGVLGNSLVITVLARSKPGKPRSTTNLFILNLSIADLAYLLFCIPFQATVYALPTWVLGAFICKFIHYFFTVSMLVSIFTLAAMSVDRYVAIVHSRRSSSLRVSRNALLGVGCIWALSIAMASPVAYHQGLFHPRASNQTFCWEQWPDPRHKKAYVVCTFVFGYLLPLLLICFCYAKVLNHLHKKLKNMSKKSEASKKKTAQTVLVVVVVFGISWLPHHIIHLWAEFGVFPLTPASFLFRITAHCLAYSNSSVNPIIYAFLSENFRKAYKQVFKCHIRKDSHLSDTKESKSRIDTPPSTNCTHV
Description: Competitive binding assay, Eu-labeled galanin, time-resolved fluorescence.

The conditions of series [2]: octanol-water log D, shake-flask / HPLC; cited from earlier work.
The target in series [3] is T2, hGAL2 (human galanin receptor GalR2) (Homo sapiens, UniProt O43603).
T2 sequence (O43603 1-387): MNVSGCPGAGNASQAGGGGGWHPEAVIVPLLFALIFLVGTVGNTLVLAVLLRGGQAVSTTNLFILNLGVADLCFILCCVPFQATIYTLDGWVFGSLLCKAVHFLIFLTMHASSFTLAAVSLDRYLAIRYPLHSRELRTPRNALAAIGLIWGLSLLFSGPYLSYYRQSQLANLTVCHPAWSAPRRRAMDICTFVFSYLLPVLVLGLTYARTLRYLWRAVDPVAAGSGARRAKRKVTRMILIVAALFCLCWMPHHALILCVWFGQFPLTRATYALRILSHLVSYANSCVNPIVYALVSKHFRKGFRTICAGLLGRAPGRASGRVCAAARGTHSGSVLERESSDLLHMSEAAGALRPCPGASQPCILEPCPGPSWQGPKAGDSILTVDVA
In words: Competitive binding assay, Eu-labeled galanin, time-resolved fluorescence.

As for `CCCCCCCCCCCCCCCC(=O)NCCCC[C@H](NC(=O)[C@@H](CCCCN)NC(=O)[C@@H](CCCCN)NC(=O)CCCCCCNC(=O)[C@H](Cc1ccc(O)cc1)NC(=O)CNC(=O)[C@H](C)NC(=O)[C@H](CO)NC(=O)[C@H](CC(N)=O)NC(=O)[C@H](CC(C)C)NC(=O)[C@@H](NC(=O)[C@H](Cc1c[nH]c2ccccc12)NC(=O)CNC)[C@@H](C)O)C(=O)N[C@H](CCCCN)C(N)=O` [D-Gal(7-Ahp)-B2] (H-[Sar]WTLNSAGY[Ahp][dK][dK]K(Palmitoyl)[dK]-NH2), the half-life – broadly, how long it takes for the measured level to halve – at 10 µg/mL in “Rat serum stability” (male, Sprague-Dawley, rat, 25% rat serum, pH 7.5) was above 600 min.
As for `CCCCCCCCCCCCCCCC(=O)NCCCC[C@H](NC(=O)[C@@H](CCCCN)NC(=O)[C@@H](CCCCN)NC(=O)[C@H](Cc1ccc(O)cc1)NC(=O)CNC(=O)[C@H](C)NC(=O)[C@H](CO)NC(=O)[C@H](CC(N)=O)NC(=O)[C@H](CC(C)C)NC(=O)[C@@H](NC(=O)[C@H](Cc1c[nH]c2ccccc12)NC(=O)CNC)[C@@H](C)O)C(=O)N[C@H](CCCCN)C(N)=O` [D-[des-LLGP]Gal-B2] (H-[Sar]WTLNSAGY[dK][dK]K(Palmitoyl)[dK]-NH2), the Ki (as a rule, a measure of affinity in units of concentration, obtained from inhibition or displacement) in series [1] is at least 30 µM.
In the case of `CCCCCCCCCCCCCCCC(=O)NCCCC[C@H](NC(=O)[C@H](CCCCN)NC(=O)[C@H](CCCCN)NC(=O)[C@@H]1CCCN1C(=O)CNC(=O)[C@H](CC(C)C)NC(=O)[C@H](CC(C)C)NC(=O)[C@H](Cc1ccc(O)cc1)NC(=O)CNC(=O)[C@H](C)NC(=O)[C@H](CO)NC(=O)[C@H](CC(N)=O)NC(=O)[C@H](CC(C)C)NC(=O)[C@@H](NC(=O)[C@H](Cc1c[nH]c2ccccc12)NC(=O)CNC)[C@@H](C)O)C(=O)N[C@@H](CCCCN)C(N)=O` [Gal-B2], in series [2], the log D (as a rule, lipophilicity at a set pH, counting ionised and neutral species) was 1.24. The “increase of t1/2 compared to Gal(1-16)” value in “Rat serum stability” (rat serum) came to 80 fold.
`CCCCCCCCCCCCCCCC(=O)NCCCC[C@H](NC(=O)[C@H](CCCCN)NC(=O)[C@H](CCCCN)NC(=O)CCCCCNC(=O)[C@H](Cc1ccc(O)cc1)NC(=O)CNC(=O)[C@H](C)NC(=O)[C@H](CO)NC(=O)[C@H](CC(N)=O)NC(=O)[C@H](CC(C)C)NC(=O)[C@@H](NC(=O)[C@H](Cc1c[nH]c2ccccc12)NC(=O)CNC)[C@@H](C)O)C(=O)N[C@@H](CCCCN)C(N)=O` [L-Gal(6-Ahx)-B2] (H-[Sar]WTLNSAGY[Ahx]KKK(Palmitoyl)K-NH2) had a Ki in series [1] of 1.17 ± 0.3 µM.
`CCCCCCCCCCCCCCCC(=O)NCCCC[C@H](NC(=O)[C@H](CCCCN)NC(=O)[C@H](CCCCN)NC(=O)[C@H](Cc1ccc(O)cc1)NC(=O)CNC(=O)[C@H](C)NC(=O)[C@H](CO)NC(=O)[C@H](CC(N)=O)NC(=O)[C@H](CC(C)C)NC(=O)[C@@H](NC(=O)[C@H](Cc1c[nH]c2ccccc12)NC(=O)CNC)[C@@H](C)O)C(=O)N[C@@H](CCCCN)C(N)=O` [[des-LLGP]Gal-B2] (H-[Sar]WTLNSAGYKKK(Palmitoyl)K-NH2): the Ki in series [3] is 27.4 µM; in series [1], at least 30 µM.
